A selection: hits, their analogues and other compounds. The true share with any hit is near 2.6%.
SENP8 block-1: SENP8 (human) protease inhibition. Q96LD8. recombinant SENP8, Nedd8 substrate fluorescence. inhibition, % at 20 µM. 0.64% of 360,000 active; in the data active means inhibition mostly above about 40%, no sharp cut-off; inactive means mostly below about 27%
Target sequence (Q96LD8 whole entry, looked up): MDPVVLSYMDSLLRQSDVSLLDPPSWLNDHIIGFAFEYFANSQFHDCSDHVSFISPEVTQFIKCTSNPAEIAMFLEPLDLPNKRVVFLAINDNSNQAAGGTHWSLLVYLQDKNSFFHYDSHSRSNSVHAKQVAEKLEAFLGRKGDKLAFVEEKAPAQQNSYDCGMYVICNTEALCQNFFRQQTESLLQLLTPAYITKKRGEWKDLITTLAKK
SENP8 block-2: inhibitors of human SENP8 protease; Q96LD8; purified SENP8, Z-RLRGG-aminoluciferin cleavage, luminescence; 1.2% of 330,000 active; inhibition, % at 10 µM; in the data active means inhibition above about 50%
SENP7 block: blocks the human protease SENP7; Q9BQF6; recombinant SENP7, Z-RLRGG-aminoluciferin luminescence, 40 min; inhibition, % at 5 µM; 1.5% of 330,000 active; AID 434973;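 active means inhibition above about 50% at the single test dose, limit read from the data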
Platelet DG rel: modulates dense granule release in human platelets | AID 1663 | inhibition, %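 (compounds screened at 7.5 µM in platelet-rich plasma)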 | human platelet-rich plasma, SFLLRN dense granule ATP release, luminescence | 0.22% of 300,000 active;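 active means mean replicate score, as percent of positive control, at or above 50; inconclusive means mean below 50 but at least one replicate at or above 50; inactive means mean and every replicate below 50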
SENP1 FRET inh: SENP1 (human) catalytic domain inhibition; Q9P0U3; recombinant SENP1 catalytic domain, CyPet-SUMO1-YPet FRET cleavage; inhibition, % at 10 µM; 0.21% of 360,000 active; AID 624204;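 active means inhibition at least 30% at 10 µM, raw YFP signal under a set limit, fluorescence ratio 0.5 to 1.5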
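Assay system – human recombinant His6-tagged SENP1 catalytic domain enzyme · Input – SENP1 enzyme, 20 pM final · Buffer or medium – Tris pH 8 buffer plus EDTA, NaCl, BME, BSA, NP40, catalase · Schedule – 50 min reaction at room temperature · Technique – FRET read of cyan and yellow fluorescence · Control set – no-enzyme wells low, DMSO-plus-enzyme wells high control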
SENP6 inh: SENP6 protease inhibition | Q9GZR1 | Recombinant SENP6 catalytic domain, aminoluciferin luminescence | inhibition, % at 10 µM | 1.8% of 330,000 active | AID 2599;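 active means inhibition above about 50% at the single tested dose, limit read from the data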
Target sequence (Q9GZR1 628-1112 limits assumed): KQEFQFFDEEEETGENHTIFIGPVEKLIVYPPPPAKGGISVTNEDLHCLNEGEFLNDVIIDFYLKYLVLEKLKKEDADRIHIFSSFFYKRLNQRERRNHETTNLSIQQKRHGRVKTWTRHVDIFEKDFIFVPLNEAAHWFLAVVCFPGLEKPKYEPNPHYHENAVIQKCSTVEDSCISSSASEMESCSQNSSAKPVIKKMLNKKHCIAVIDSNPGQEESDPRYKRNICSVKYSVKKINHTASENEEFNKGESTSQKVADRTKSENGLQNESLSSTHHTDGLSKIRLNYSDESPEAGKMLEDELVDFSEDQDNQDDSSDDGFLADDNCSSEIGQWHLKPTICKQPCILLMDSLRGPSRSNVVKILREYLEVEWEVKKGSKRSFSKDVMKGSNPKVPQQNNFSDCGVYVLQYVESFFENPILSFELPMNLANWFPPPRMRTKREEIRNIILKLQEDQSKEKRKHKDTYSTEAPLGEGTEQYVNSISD
SENP8 confirm: confirmation of human SENP8 protease inhibitors. AID 488912. inhibition, % at 12.5 µM. shares compounds with SENP7 block. Recombinant SENP8, Z-RLRGG-aminoluciferin luminescence, 60 min. 40% of 6,200 active;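 active means mean inhibition across replicates above about 50%, limit read from the data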
SENP6 conf: confirmation of human SENP6 protease inhibitors; shares compounds with SENP7 block; recombinant SENP6, Z-RLRGG-aminoluciferin luminescence; inhibition, % at 12.5 µM; 58% of 6,200 active
SENP7 confirm: confirmation of human SENP7 protease inhibitors. shares compounds with SENP7 block. recombinant SENP7, Z-RLRGG-aminoluciferin luminescence, 40 min. inhibition, % at 12.5 µM. 69% of 6,200 active
Casp3 SENP sel: selectivity test for SENP inhibitors: human caspase-3 inhibition. purified caspase-3, Z-DEVD-aminoluciferin luminescence, 60 min. AID 488918. shares compounds with SENP7 block. inhibition, % at 12.5 µM. 60% of 6,200 active;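 active means mean inhibition above about 50%, limit read from the data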
Luc interf: interferes with luciferase luminescence in SENP counter-screen; shares compounds with SENP7 block; Pre-incubated SENP8/Z-RLRGG-aminoluciferin, luciferase luminescence interference; inhibition, % at 12.5 µM; 39% of 6,200 active;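 active means mean inhibition above about 50% when retested at one dose, limit read from the data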
Hits are given with their value; – = inactive; ? = inconclusive; · = not tested or not shown.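 How the source made its calls, unless noted: active means mean inhibition above about 50% in the one-dose retest (limit read from the data); inactive means the rest.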

SMILES	SENP8 block-1	SENP8 block-2	SENP7 block	Platelet DG rel	SENP1 FRET inh	SENP6 inh	SENP8 confirm	SENP6 conf	SENP7 confirm	Casp3 SENP sel	Luc interf
NC(=O)CSc1nc(C2CC2)nc2sc3c(c12)CCCC3	–	74	68	–	–	75	–	–	–	–	–
CCOC(=O)c1ccc(COC(=O)c2ccc(-c3nnc(-c4ccccc4)o3)cc2)o1	–	–	–	?	–	53.0	–	–	–	59.1	50.8
O=S(=O)(Nc1ccc(O)c2ccccc12)c1cccs1	–	–	–	–	–	63	–	–	–	–	–
CCOC(=O)C1CCCN(c2c(Nc3cccc(C)c3)c(=O)c2=O)C1 (stereo not given)	–	–	–	–	–	–	·	·	·	·	·
COC(=O)COc1cccc(NC(=O)c2cc(OC)cc(OC)c2)c1	–	–	–	–	–	–	·	·	·	·	·
COc1ccc(C2=NNC(c3cccnc3)=Nc3ccc(OC)cc32)cc1	–	–	–	–	–	–	·	·	·	·	·
COc1ccc(S(=O)(=O)Nc2cccnc2)c(C)c1C	–	–	–	–	–	–	·	·	·	·	·
Nn1c(SCc2ccc(Br)cc2)nnc1-c1ccncc1	–	–	–	–	–	–	·	·	·	·	·
Cc1[nH]nc(Nc2ccc(C(C)C)cc2)c1[N+](=O)[O-]	–	–	–	–	–	51	–	–	77	–	–
Cc1cnc(NC(=O)COc2ccccc2Cl)s1	–	77.3	92.1	–	–	89.8	65.9	90.6	98.8	89.9	–
CN(C)C(=O)c1c(NC(=O)c2ccco2)sc2c1CCCCC2	–	–	–	–	–	–	·	·	·	·	·
CSc1ncccc1C(=O)OCC(=O)c1ccccc1	–	–	–	–	–	53	–	–	70	56	–
CCN1C(=O)/C(=C/c2nc3ccccc3c(=O)[nH]2)c2ccccc21	–	·	·	·	–	·	·	·	·	·	·
N/C(=N/OC(=O)c1ccccc1F)c1nonc1N	–	93	98	–	–	98	95	95	101	97	96
CCN(C(=O)COC(=O)c1ccco1)c1c(N)n(Cc2ccccc2)c(=O)[nH]c1=O	–	–	–	–	–	–	·	·	·	·	·
Cc1nnc2sc(-c3cccc(F)c3)nn2c1=O	–	70	–	–	–	–	50	63	–	58	–
Cc1ccc(/C(N)=N/OC(=O)CCC2CCCCC2)cc1	–	–	–	–	–	–	·	·	·	·	·
Cc1cc(C(=O)Nc2ccc(N3CCCCC3)cc2)no1	–	–	54	–	–	–	–	56	77	81	–
Oc1c(C=Nc2ccccc2)sc2ccccc12	–	97	101	–	–	97	92	100	103	98	–
Cc1ccc(C)c(Nc2nc(N)c3ccccc3n2)c1	–	–	–	–	–	58	–	–	75	65	–
Fc1cccc2sc(N3CCCCC3)nc12	–	–	–	–	–	59	–	–	71	–	–
Cc1ccc(S(=O)(=O)Nc2cccc(C(=O)N3CCOCC3)c2)c(C)c1NS(C)(=O)=O	–	–	–	–	–	–	·	·	·	·	·
Nc1nc(Nc2cccc(F)c2)nc2ccccc12	–	88	90	–	–	96	96	96	102	91	96
COc1cccc(C(=O)/C=C/Nc2ccc(S(=O)(=O)Nc3ncccn3)cc2)c1	–	–	–	–	–	63	–	–	–	–	–
CCn1c(CSc2nc3ccccc3n2C)nc2ccccc21	–	–	–	–	–	–	·	·	·	·	·
SMILES	SENP8 block-1	SENP8 block-2	SENP7 block	Platelet DG rel	SENP1 FRET inh	SENP6 inh	SENP8 confirm	SENP6 conf	SENP7 confirm	Casp3 SENP sel	Luc interf
NC(=O)c1cccc(NC(=O)CCCCC(=O)Nc2cccc(C(N)=O)c2)c1	–	–	–	–	–	–	·	·	·	·	·
Cc1ccnc(NC(=O)/C=C/c2cccs2)c1	–	57.0	67.2	–	–	86.0	71.4	70.6	90.8	82.8	–
Cc1ccc(-c2cn3nc(-c4ccccc4)c(-c4ccccc4)nc3n2)cc1	–	–	–	–	–	–	·	·	·	·	·
O=C(O)c1cc([N+](=O)[O-])ccc1Nc1ccccc1	–	–	–	–	–	–	·	·	·	·	·
Cc1ccc(Nc2n[nH]c(C)c2[N+](=O)[O-])cc1	–	–	–	–	–	–	·	·	·	·	·
CCOC(=O)C1=CN(CC2CCCO2)C=C(C(=O)OCC)C1c1ccccc1C(F)(F)F (stereo not given)	–	–	–	–	–	–	·	·	·	·	·
CC(=O)Nc1nc(-c2ccc3c(c2)OCO3)cs1	–	–	–	–	–	52.3	–	–	56.3	52.5	–
CC(C)(C)Cc1nc(-c2ccccn2)no1	–	–	–	–	–	–	·	·	·	·	·
CCCc1cc(C(=O)Nc2ccc(F)c(Cl)c2)no1	–	90	93	–	–	93	92	93	100	89	82
CCN(CC)c1ccc(/C=N/NC(=O)c2ccco2)cc1	–	·	·	–	–	·	·	·	·	·	·
COCCNC(=O)c1ccc2c(=O)n(Cc3ccco3)c(SCC(=O)NC3CCCCC3)nc2c1	–	–	–	–	–	–	·	·	·	·	·
CCc1ccn2cc(-c3ccc4c(c3)OCO4)nc2c1	–	94.3	97.2	50.0	–	96.1	97.2	97.9	101.6	96.3	96.5
CCOC(=O)c1c(C)[nH]c(N=Nc2cccc(C)c2)c1C	–	–	–	–	–	62	–	63	78	–	–
O=[N+]([O-])c1ccc(N2CCCC2)cc1NCc1ccccc1	–	–	–	–	–	–	·	·	·	·	·
COc1nc(C)ccc1-c1noc(-c2cccs2)n1	–	–	70.0	–	–	62.4	–	–	83.8	–	–
CCCc1cc(C(=O)Nc2cccc(Cl)c2)no1	–	90	93	–	–	98	94	96	102	92	90
Oc1ccc(/C=N/Nc2cc(N3CCOCC3)nc(N3CCOCC3)n2)cc1	–	–	60	–	–	–	–	–	–	–	–
NC(=O)C1CCN(C(=O)COc2ccc(S(=O)(=O)NCc3ccccc3)cc2Cl)CC1	–	–	–	–	–	–	·	·	·	·	·
O=C(Nc1ccccn1)c1ccc(C(=O)Nc2ccccn2)cc1	–	–	–	–	–	–	·	·	·	·	·
Cc1cc(C)c(NC(=O)C2CCCCN2C)c(C)c1 (stereo not given)	–	–	79.6	–	–	–	–	–	–	–	–
O=C(/C=C/c1ccc2c(c1)OCO2)Nc1cccnc1	–	77	85	–	–	84	–	80	97	89	76
